Measured values: ChEMBL document CHEMBL3774327, “Design, synthesis, and analysis of antagonists of GPR55: Piperidine-substituted 1,3,4-oxadiazol-2-ones” (Bioorg Med Chem Lett, 2016)

Assays:
Assay type in all cases: cell-based
[1] = Antagonist activity at HA-epitope tagged GRP55E expressed with GFP-tagged beta-arr2 in human U2OS cells assessed as LPI-stimulated redistribution of beta-arr2 preincubated for 15 mins by beta-arrestin translocation assay
[2] = target: G-protein coupled receptor 55 (Homo sapiens, UniProt Q9Y2T6); assay: Antagonist activity at beta-galactosidase fragment-fused GRP55 (unknown origin) over-expressed with N-terminal deletion beta-galactosidase mutant-tagged beta-arr2 in […] cells assessed as inhibition of LPI induced beta-arrestin activity preincubated for 30 mins by PathHunter chemiluminescent complementation assay; details: cho-k1
Chain of G-protein coupled receptor 55 (Q9Y2T6 whole entry, looked up, stated change not applied, the tested form may be a part): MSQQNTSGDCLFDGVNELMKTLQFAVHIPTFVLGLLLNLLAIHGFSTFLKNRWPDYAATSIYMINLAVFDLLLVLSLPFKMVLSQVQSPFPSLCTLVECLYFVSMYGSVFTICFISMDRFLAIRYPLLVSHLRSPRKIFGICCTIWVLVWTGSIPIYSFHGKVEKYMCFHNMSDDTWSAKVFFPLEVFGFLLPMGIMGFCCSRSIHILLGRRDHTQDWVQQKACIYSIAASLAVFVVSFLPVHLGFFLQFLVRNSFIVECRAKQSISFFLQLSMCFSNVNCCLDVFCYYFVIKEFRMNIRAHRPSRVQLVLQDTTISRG
In short: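 Inhibition of LPI-induced β-arrestin activity was quantitated by chemiluminescence. Concentration-response curves were run in triplicate against 6 μM LPI, and IC50 was derived with 95% confidence intervals.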

[3] = Antagonist activity at GRP55E (unknown origin) over-expressed with GFP-tagged beta-arr2 in human U2OS cells assessed as inhibition of LPI induced beta-arrestin recruitment preincubated for 30 mins by beta-arrestin recruitment assay

Compound: Cc1cc(C)c2nc(-c3ccccn3)cc(C(=O)Nc3ccc(S(=O)(=O)Nc4onc(C)c4C)cc3)c2c1
- IC50 [1]: 220 nM

Compound: Cc1ccc(C2(C(=O)N3CCC(n4nc(-c5ccccc5)oc4=O)CC3)CC2)cc1
- IC50 [1]: 1100 nM

Compound: Cc1nc(N2CCN(C(=O)c3ccco3)CC2)c2c3c(sc2n1)CCCC3
- IC50 [1]: 700 nM

Compound: O=C(N1CCC(n2nc(-c3ccccc3)oc2=O)CC1)C1(c2ccc(Cl)cc2)CC1
- IC50 ([2]; read-out: IC50): 640 nM

Compound: O=C(N1CCC(n2nc(-c3ccccc3)oc2=O)CC1)C1(c2ccccc2)CC1
- IC50 ([2]; read-out: IC50): 12000 nM

Compound: COc1ccc(C2(C(=O)N3CCC(n4nc(-c5ccccc5)oc4=O)CC3)CC2)cc1
- IC50 [2]: ND(Insoluble)

Compound: O=C(N1CCC(n2nc(-c3ccccc3)oc2=O)CC1)C1(c2ccc(Cl)cc2Cl)CC1
- IC50 ([2]; read-out: IC50): 2500 nM

Compound: O=C(N1CCC(n2nc(-c3cccnc3)oc2=O)CC1)C1(c2ccccc2)CC1
- IC50 ([2]; read-out: IC50): 420 nM

Compound: COc1ccc(-c2nn(C3CCN(C(=O)C4(c5ccccc5)CC4)CC3)c(=O)o2)cc1
- IC50 ([2]; read-out: IC50): 7000 nM

Compound: COc1ccc(-c2nn(C3CCN(C(=O)C4(c5ccc(OC)cc5)CC4)CC3)c(=O)o2)cc1
- IC50 [2]: ND(Insoluble)

Compound: O=C(N1CCC(n2nc(-c3cccc(C(F)(F)F)c3)oc2=O)CC1)C1(c2ccccc2)CC1
- IC50 [3]: > 15000 nM

Compound: O=C(N1CCC(n2nc(-c3cccs3)oc2=O)CC1)C1(c2ccccc2)CC1
- IC50 [3]: > 15000 nM

Compound: COc1ccc(C2(C(=O)N3CCC(n4nc(-c5ccc(C(F)(F)F)cc5)oc4=O)CC3)CC2)cc1
- IC50 ([2]; read-out: IC50): 1800 nM

Compound: O=C(c1cccc2ccccc12)N1CCC(n2nc(-c3ccccc3)oc2=O)CC1
- IC50 [3]: > 15000 nM

Compound: O=C(N1CCC(n2nc(-c3ccco3)oc2=O)CC1)C1(c2ccccc2)CC1
- IC50 [3]: > 15000 nM

Compound: O=C(N1CCC(n2nc(-c3ccc(C(F)(F)F)cc3)oc2=O)CC1)C1(c2ccccc2)CC1
- IC50 [2]: ND(Insoluble)

Compound: Cc1ccc(C2(C(=O)N3CCC(n4nc(-c5ccccc5)oc4=O)CC3)CC2(C)C)cc1 (racemic)
- IC50 ([2]; read-out: IC50): 770 nM
